Reference: article PMC4944842 (Molecular cancer therapeutics, 2010)

Experiments:
PKA = PKA (Homo sapiens, UniProt P17612); experiment: Kinase enzyme assay; format: biochemical; conditions: read-out: activity remaining
p70S6K = p70S6K (Homo sapiens, UniProt P23443); experiment: Kinase enzyme assay; format: biochemical; conditions: read-out: activity remaining
Method in brief: (§1)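 Millipore profiling covered 50 human kinases. Test compound was tested at 10 µmol/L, with ATP at the Km of each enzyme. Readout was % kinase activity remaining.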

[1] = test system: PTEN-null U87MG human glioblastoma cells; experiment: Flow cytometry cell cycle analysis; format: cell-based
[2] = test system: U87MG human glioblastoma cells; experiment: Immunoblotting of AKT biomarkers and cell cycle proteins; format: cell-based
Method in brief: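 U87MG cells were exposed for 1 h to increasing test-compound concentrations, or to one fixed concentration sampled at intervals up to 48 h. Controls were DMSO and LY294002 (30 µM, 1 h). Phospho and total AKT, GSK3β, PRAS40, FOXO1/3a, S6RP, cyclin D1, p21 and p27 were immunoblotted (10% Tris-glycine gels, PVDF, overnight 4 °C primaries, ECL). GAPDH served as loading control.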

[3] = test system: LNCaP human prostate cancer cells; experiment: 96-hour SRB antiproliferative assay; format: cell-based; conditions: read-out: GI50 for growth inhibition (mean±SD)
Method in brief: (§2)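 Cells attached for 36 h before treatment so they were in exponential growth. Test compound came from a 10 mM DMSO stock. Growth was measured by sulforhodamine B staining after 96 h of exposure. GI50 was derived by a previously published method and reported as mean ± SD of 3–5 independent experiments.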

Rock-II = Rock-II (Homo sapiens, UniProt O75116); experiment: Kinase profiling at 10 µmol/L; format: biochemical; conditions: read-out: activity remaining
Method in brief: as §1

[4] = test system: PTEN-null U87MG human glioblastoma xenografts; experiment: Antitumor activity in human tumor xenograft; format: in vivo, mice; conditions: 25 mg/kg i.p. × 5 of 7 days
Method in brief: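 U87MG cells (2 × 10⁶) were injected s.c. into the right flank of 6–8-week-old female […] mice. Mice were randomized at ~100 mm³ mean tumor volume and given test compound i.p. or vehicle (10% DMSO, 5% Tween 20, 85% saline). Body weight and caliper tumor diameters were recorded three times weekly. Volume = 4/3π[(d1+d2)/4]³; tumors were excised and weighed at study end.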

[5] = test system: HER2-positive, PIK3CA-mutant BT474 human breast cancer xenografts; experiment: Antitumor activity in human tumor xenograft; format: in vivo, mice; conditions: 40 mg/kg bid × 5 of 7 days
Method in brief: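 BT474 cells (5 × 10⁶) in medium mixed 1:1 with matrigel were implanted into mammary fat pads of female mice. Estradiol pellets (0.025 mg, 90-day release) had been placed s.c. 3 days earlier. Mice were randomized at ~100 mm³ mean tumor volume. Dosing was 40 mg/kg i.p. twice daily for 5 days versus vehicle (10% DMSO, 5% Tween 20, 85% saline). Tumors (calipers) and body weight were measured thrice weekly.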

[6] = test system: U87MG human glioblastoma cells; experiment: 96-hour SRB antiproliferative assay; format: cell-based; conditions: U-87 MG, read-out: GI50 for growth inhibition (mean±SD)
Method in brief: as §2

[7] = test system: panel of kinases representative of the human protein kinome; experiment: Kinase profiling at 10 µmol/L against panel of kinases; format: biochemical; conditions: ATP at Km
Method in brief: as §1

[8] = Pharmacokinetics after single dose of 25 mg/kg; format: in vivo, mice
Method in brief: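 Mice bearing HCT116 xenografts received a single 25 mg/kg dose i.v., i.p. or p.o. Plasma and tumor were sampled over time, 3–5 mice per time point. Drug was extracted with methanol and quantified by LC-MS on a Synergi-Polar RP column (0.1% formic acid/methanol gradient, 0.6 ml/min, 12 min). Data are mean ± SE.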

[9] = test system: PC3 and LNCaP prostate cancer cell lines, HCT116 colorectal cancer cells and MCF7 human breast cancer cells; format: cell-based; conditions: one hour exposure, 3 or 10 µM
Method in brief: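 PC3, LNCaP, HCT116 and MCF7 cells were exposed for 1 h to 3 or 10 µM test compound. Controls were DMSO and LY294002 (30 µM, 1 h). Lysates were run on 10% Tris-glycine gels, transferred to PVDF and blocked in 5% milk/Tris-NaCl-Tween. Primary antibodies were applied overnight at 4 °C, then HRP secondaries for 1 h, with ECL detection. GAPDH served as loading control.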

[10] = test system: U87MG human glioblastoma xenografts; experiment: Pharmacodynamic AKT biomarker immunoblotting in tumor xenografts; format: in vivo, mice; conditions: 50 mg/kg i.p. × 4 days
Method in brief: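 Mice bearing s.c. U87MG xenografts received 50 mg/kg i.p. daily for 4 days. Tumors were harvested 2 and 6 h after the last dose; protein was measured by Bradford and tumors were immunoblotted. Each phosphoprotein/total protein ratio was normalized to GAPDH and expressed relative to vehicle controls (=1.0). Data are mean ± SE of 3–5 determinations.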

[11] = test system: PC3 human prostate cancer cells; experiment: 96-hour SRB antiproliferative assay; format: cell-based; conditions: read-out: GI50 for growth inhibition (mean±SD)
Method in brief: as §2

CHK2 = CHK2 (Homo sapiens, UniProt O96017); experiment: Kinase profiling at 10 µmol/L; format: biochemical; conditions: read-out: activity remaining
Method in brief: as §1

Sequence of Rock-II (O75116 whole entry): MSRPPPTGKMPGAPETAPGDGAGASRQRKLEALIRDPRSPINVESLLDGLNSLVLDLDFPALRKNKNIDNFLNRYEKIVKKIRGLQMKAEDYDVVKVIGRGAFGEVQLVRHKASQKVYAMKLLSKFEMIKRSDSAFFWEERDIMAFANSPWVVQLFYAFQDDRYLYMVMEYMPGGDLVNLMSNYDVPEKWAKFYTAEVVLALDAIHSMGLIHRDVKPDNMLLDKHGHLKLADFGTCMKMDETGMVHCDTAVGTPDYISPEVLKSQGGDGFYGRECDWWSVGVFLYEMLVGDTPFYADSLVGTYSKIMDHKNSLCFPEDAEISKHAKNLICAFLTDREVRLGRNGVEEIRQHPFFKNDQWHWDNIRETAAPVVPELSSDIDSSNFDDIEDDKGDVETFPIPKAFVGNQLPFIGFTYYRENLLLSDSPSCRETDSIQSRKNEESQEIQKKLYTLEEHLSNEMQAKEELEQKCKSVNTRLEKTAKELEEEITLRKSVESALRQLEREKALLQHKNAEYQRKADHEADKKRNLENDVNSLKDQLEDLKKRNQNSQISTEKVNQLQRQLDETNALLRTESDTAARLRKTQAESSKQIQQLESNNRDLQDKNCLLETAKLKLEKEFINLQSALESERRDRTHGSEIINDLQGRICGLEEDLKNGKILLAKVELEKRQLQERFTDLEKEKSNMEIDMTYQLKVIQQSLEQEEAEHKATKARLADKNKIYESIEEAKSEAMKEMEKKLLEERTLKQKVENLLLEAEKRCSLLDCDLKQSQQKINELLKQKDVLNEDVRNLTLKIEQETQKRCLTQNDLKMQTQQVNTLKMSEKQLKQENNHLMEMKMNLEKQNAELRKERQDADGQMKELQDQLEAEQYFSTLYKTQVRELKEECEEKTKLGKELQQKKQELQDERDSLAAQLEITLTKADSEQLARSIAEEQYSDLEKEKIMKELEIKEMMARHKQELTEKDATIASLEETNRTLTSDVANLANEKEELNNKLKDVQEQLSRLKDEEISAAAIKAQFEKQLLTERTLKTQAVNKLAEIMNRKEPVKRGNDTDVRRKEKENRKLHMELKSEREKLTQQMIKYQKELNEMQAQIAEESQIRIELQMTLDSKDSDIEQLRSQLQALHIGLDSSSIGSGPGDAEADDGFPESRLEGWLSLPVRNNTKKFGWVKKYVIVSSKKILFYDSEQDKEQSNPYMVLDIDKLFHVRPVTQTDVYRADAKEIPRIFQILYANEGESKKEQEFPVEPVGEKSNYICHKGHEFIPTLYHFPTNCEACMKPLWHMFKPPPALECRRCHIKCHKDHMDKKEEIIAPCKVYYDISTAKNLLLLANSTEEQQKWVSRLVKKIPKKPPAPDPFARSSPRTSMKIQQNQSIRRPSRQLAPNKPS
Sequence of p70S6K (P23443 whole entry): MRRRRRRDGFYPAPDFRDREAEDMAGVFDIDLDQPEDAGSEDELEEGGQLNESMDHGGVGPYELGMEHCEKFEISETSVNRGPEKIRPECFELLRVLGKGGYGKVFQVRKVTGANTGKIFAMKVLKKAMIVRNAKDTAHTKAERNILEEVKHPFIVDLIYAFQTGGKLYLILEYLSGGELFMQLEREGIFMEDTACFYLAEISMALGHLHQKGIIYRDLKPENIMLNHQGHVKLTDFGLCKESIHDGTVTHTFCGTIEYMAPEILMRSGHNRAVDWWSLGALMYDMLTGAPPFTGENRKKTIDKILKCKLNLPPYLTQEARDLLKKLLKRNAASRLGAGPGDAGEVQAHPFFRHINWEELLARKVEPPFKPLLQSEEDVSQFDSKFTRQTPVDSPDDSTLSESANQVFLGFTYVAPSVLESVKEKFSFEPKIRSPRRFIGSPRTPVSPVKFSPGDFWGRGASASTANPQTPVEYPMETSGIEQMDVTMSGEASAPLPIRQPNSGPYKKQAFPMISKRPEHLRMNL
Sequence of CHK2 (O96017 whole entry): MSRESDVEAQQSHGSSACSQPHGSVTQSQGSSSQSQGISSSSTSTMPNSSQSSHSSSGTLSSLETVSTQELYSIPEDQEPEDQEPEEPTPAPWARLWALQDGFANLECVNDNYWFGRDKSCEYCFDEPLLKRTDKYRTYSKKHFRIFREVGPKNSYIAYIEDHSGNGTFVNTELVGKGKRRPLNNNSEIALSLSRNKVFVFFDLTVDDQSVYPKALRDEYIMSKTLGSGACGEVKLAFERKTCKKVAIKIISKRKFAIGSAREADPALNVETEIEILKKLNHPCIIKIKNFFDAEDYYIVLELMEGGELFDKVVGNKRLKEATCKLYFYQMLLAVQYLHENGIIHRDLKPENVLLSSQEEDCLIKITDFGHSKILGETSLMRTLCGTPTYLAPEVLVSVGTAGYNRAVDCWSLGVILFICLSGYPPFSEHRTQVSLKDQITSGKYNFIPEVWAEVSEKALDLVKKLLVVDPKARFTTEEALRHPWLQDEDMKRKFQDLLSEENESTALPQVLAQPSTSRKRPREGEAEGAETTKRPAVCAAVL

## NC1(Cc2ccc(Cl)cc2)CCN(c2ncnc3[nH]ccc23)CC1 [CCT128930, 4-(4-chlorobenzyl)-1-(7H-pyrrolo[2,3-d]pyrimidin-4-yl)piperidin-4-amine]
PKA
  remaining activity at 10 µM: < 25%
p70S6K
  remaining activity at 10 µM: < 25%
[1]; 1 × GI50, 24 hours, DMSO control 16.7%
  G2/M cells: 18.9%
[1]; 1 × GI50, 24 hours, DMSO control 32.3%
  S phase cells: 13.2%
[1]; 1 × GI50, 24 hours, DMSO control 46.4%
  G0/G1 phase cells: 63.2%
[1]; 3 × GI50 (18.9µM), 24 hours, DMSO control 17.8%
  G2/M phase cells: 30.5%
[1]; 3 × GI50 (18.9µM), 24 hours, DMSO control 36.6%
  S phase cells: 2.0%
[1]; 3 × GI50 (18.9µM), 24 hours, DMSO control 43.6%
  G0/G1 phase cells: 64.8%
[2]; 18.9 μM
  cyclin D1 over time: decreased after 8 hours
[2]; 18.9 μM (3× GI50), after 30 minutes, sustained for 48 hours
  pSer473 AKT over time: increase in phosphorylation
[2]; 18.9 μM, after one hour exposure
  pThr32 FOXO3a phosphorylation: marked decrease
[2]; 18.9 μM, decrease at 30 minutes
  pSer235/236 S6RP signal over time: complete loss after 2 hours
[2]; 18.9 μM, decreased from 4 hours
  pSer240/244 S6RP signal over time: abolished after 8 hours
[2]; 18.9 μM, from 30 minutes, sustained at least 24 hours, recovery at 48 hours
  pSer9 GSK3β phosphorylation over time: rapid and profound loss
[2]; 18.9 μM, from 30 minutes, sustained throughout 48 hours
  pThr246 PRAS40 over time: marked loss in phosphorylation
[2]; 18.9 μM, from 2 hours
  CDK inhibitor p27 over time: induction
[2]; 1 hour
  exposure sufficient to markedly inhibit phosphorylation of GSK3β, S6RP, FOXO1 and PRAS40: 5 to 10 µM
[2]; 1 h treatment
  concentration decreasing cyclin D1 expression: ≥ 40 µM
  concentration inhibiting direct substrates of AKT (Ser9 GSK3β, pThr246 PRAS40 and pT24 FOXO1/p32 FOXO3a): ≥ 5 μM
  concentration inhibiting downstream target pSer235/236 S6RP: ≥ 10 μM
[2]; 1 h treatment, increasing concentrations
  effect on pSer240/244 S6RP: minimal effects
[2]; 1 h treatment, decrease at higher concentrations
  concentration up to which AKT phosphorylation at serine 473 is induced: up to 20 μM
[2]; after CCT128930 treatment (Supplementary Figure 2)
  apoptosis as measured by PARP cleavage: increase
[3]
  GI50: 350 nM
Rock-II
  remaining activity at 10 µM: < 25%
[4]
  weight loss: no weight loss
[5]
  antitumor effect: complete growth arrest
[5]; day 15 of treatment
  body weight nadir, % of the initial body weight: 94.8%
[6]
  GI50: 6.3 µM
[7]
  cross-reactivity with 47 other kinases: minimal cross-reactivity
[8]; 25 mg/kg i.p., HCT116 human colon tumor xenograft
  peak tumor concentration: 8 µM
[8]; 25 mg/kg i.p., HCT116 tumor xenograft
  AUC0-∞ tumor: 25.8 µMh
[8]; 25 mg/kg i.p., after 24 hours (data not shown)
  administered dose recovered unaltered in urine: 0.23%
[8]; 25 mg/kg i.p., mice
  AUC0-∞ plasma: 1.3 µMh
[8]; 25 mg/kg i.v., mice
  AUC0-∞ plasma: 4.6 µMh
  peak concentration in plasma: 6.4 µM
[8]; 25 mg/kg p.o., mice
  peak plasma concentration: 0.43 µM
[9]
  pSer473 AKT: induction
[9]; all four cell lines
  pSer9 GSK3β: Decreased phosphorylation
  pSer240/244 S6RP: decreased
[10]; 2 and 6 hours (P<0.001 and P<0.01)
  phosphorylation of Ser9 GSK3β: significant decreases
[10]; 2 and 6 hours (P<0.05 and P<0.01)
  phosphorylation of Ser235/236 S6RP: significant decreases
[10]; 2 and 6 hours (P<0.05 and P<0.05)
  phosphorylation of Thr246 PRAS40: significant decreases
[10]; 2 and 6 hours after last dose (P<0.001 and P<0.01)
  Ser473 phosphorylation on AKT: significant increase
[11]
  GI50: 1900 nM
CHK2
  remaining activity at 10 µM: < 25%
